Assay results as given in ChEMBL document CHEMBL5712901, “DOT1L inhibition blocks multiple myeloma cell proliferation by suppressing IRF4-MYC signaling” (2019).
The source made the active and inactive calls.

Tests used:
[1] = system: RPMI-8226; experiment: Upregulation of CCR2 gene in human RPMI-8226 cells at 1 uM for 6 days by; assay type: functional, cell-based; conditions: time 6.0 day
[2] = system: MM1.S; experiment: Upregulation of RAPGEF2 gene in human MM1.S cells at 1 uM for 6 days by; assay type: functional, cell-based; conditions: time 6.0 day
[3] = system: RPMI-8226; experiment: Upregulation of LY86 gene in human RPMI-8226 cells at 1 uM for 6 days by; assay type: functional, cell-based; conditions: time 6.0 day
[4] = system: RPMI-8226; experiment: Upregulation of HLA-DRA gene in human RPMI-8226 cells at 1 uM for 6 days by; assay type: functional, cell-based; conditions: time 6.0 day
[5] = system: RPMI-8226; experiment: Upregulation of CARD6 gene in human RPMI-8226 cells at 1 uM for 6 days by; assay type: functional, cell-based; conditions: time 6.0 day
[6] = system: RPMI-8226; experiment: Upregulation of IFITM1 gene in human RPMI-8226 cells at 1 uM for 6 days by; assay type: functional, cell-based; conditions: time 6.0 day
[7] = system: RPMI-8226; experiment: Upregulation of TP53TG3 gene in human RPMI-8226 cells at 1 uM for 6 days by; assay type: functional, cell-based; conditions: time 6.0 day
[8] = system: RPMI-8226; experiment: Upregulation of PPP1R1C gene in human RPMI-8226 cells at 1 uM for 6 days by; assay type: functional, cell-based; conditions: time 6.0 day
[9] = system: MM1.S; experiment: Upregulation of ZNF862 gene in human MM1.S cells at 1 uM for 6 days by; assay type: functional, cell-based; conditions: time 6.0 day
[10] = system: MM1.S; experiment: Upregulation of TP53I3 gene in human MM1.S cells at 1 uM for 6 days by; assay type: functional, cell-based; conditions: time 6.0 day
[11] = system: RPMI-8226; experiment: Upregulation of SMIM14 gene in human RPMI-8226 cells at 1 uM for 6 days by; assay type: functional, cell-based; conditions: time 6.0 day
[12] = system: MM1.S; experiment: Upregulation of CCR2 gene in human MM1.S cells at 1 uM for 6 days by; assay type: functional, cell-based; conditions: time 6.0 day
[13] = system: RPMI-8226; experiment: Upregulation of LAMB3 gene in human RPMI-8226 cells at 1 uM for 6 days by; assay type: functional, cell-based; conditions: time 6.0 day
[14] = system: MM1.S; experiment: Upregulation of ACOT11 gene in human MM1.S cells at 1 uM for 6 days by; assay type: functional, cell-based; conditions: time 6.0 day
[15] = system: RPMI-8226; experiment: Upregulation of SERPINB1 gene in human RPMI-8226 cells at 1 uM for 6 days by; assay type: functional, cell-based; conditions: time 6.0 day
[16] = system: MM1.S; experiment: Upregulation of NOG gene in human MM1.S cells at 1 uM for 6 days by; assay type: functional, cell-based; conditions: time 6.0 day
[17] = system: MM1.S; experiment: Upregulation of IQCE gene in human MM1.S cells at 1 uM for 6 days by; assay type: functional, cell-based; conditions: time 6.0 day
[18] = system: MM1.S; experiment: Upregulation of APH1B gene in human MM1.S cells at 1 uM for 6 days by; assay type: functional, cell-based; conditions: time 6.0 day
[19] = system: RPMI-8226; experiment: Upregulation of IFI44 gene in human RPMI-8226 cells at 1 uM for 6 days by; assay type: functional, cell-based; conditions: time 6.0 day
[20] = system: MM1.S; experiment: Upregulation of PARP8 gene in human MM1.S cells at 1 uM for 6 days by; assay type: functional, cell-based; conditions: time 6.0 day
[21] = system: RPMI-8226; experiment: Upregulation of ISG15 gene in human RPMI-8226 cells at 1 uM for 6 days by; assay type: functional, cell-based; conditions: time 6.0 day
[22] = system: RPMI-8226; experiment: Upregulation of HLA-DRB1 gene in human RPMI-8226 cells at 1 uM for 6 days by; assay type: functional, cell-based; conditions: time 6.0 day
[23] = system: MM1.S; experiment: Upregulation of EMID1 gene in human MM1.S cells at 1 uM for 6 days by; assay type: functional, cell-based; conditions: time 6.0 day
In short: (§1)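 Human myeloma lines RPMI-8226 and MM.1S exposed to 1 μM DOT1L inhibitor, or DMSO, for 6 days. Whole-genome expression profiled on gene expression microarray.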

[24] = system: RPMI-8226; experiment: Upregulation of XKR3 gene in human RPMI-8226 cells at 1 uM for 6 days by; assay type: functional, cell-based; conditions: time 6.0 day
[25] = system: RPMI-8226; experiment: Upregulation of CXCL12 gene in human RPMI-8226 cells at 1 uM for 6 days by; assay type: functional, cell-based; conditions: time 6.0 day; in short: as §1
[26] = system: RPMI-8226; experiment: Upregulation of ANXA2R gene in human RPMI-8226 cells at 1 uM for 6 days by; assay type: functional, cell-based; conditions: time 6.0 day
[27] = system: RPMI-8226; experiment: Upregulation of CTSH gene in human RPMI-8226 cells at 1 uM for 6 days by; assay type: functional, cell-based; conditions: time 6.0 day; in short: as §1
[28] = system: RPMI-8226; experiment: Upregulation of ANTXR2 gene in human RPMI-8226 cells at 1 uM for 6 days by; assay type: functional, cell-based; conditions: time 6.0 day
[29] = system: MM1.S; experiment: Upregulation of BHLHE22 gene in human MM1.S cells at 1 uM for 6 days by; assay type: functional, cell-based; conditions: time 6.0 day
[30] = system: RPMI-8226; experiment: Upregulation of MMP9 gene in human RPMI-8226 cells at 1 uM for 6 days by; assay type: functional, cell-based; conditions: time 6.0 day
[31] = system: MM1.S; experiment: Upregulation of SMIM14 gene in human MM1.S cells at 1 uM for 6 days by; assay type: functional, cell-based; conditions: time 6.0 day
[32] = system: MM1.S; experiment: Downregulation of H3K79me2 level in human MM1.S cells at 1 uM for 3 days by ChIP-qPCR analysis; assay type: functional, cell-based; conditions: time 3.0 day
In short: (§2)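 ChIP-qPCR for H3K79me2 at IRF4-MYC signaling genes after 1 μM inhibitor or DMSO for 3 days. Signal normalized to input DNA. An intergenic region 28 kb upstream of KLF2 served as negative control. Mean of 3 replications ± SEM.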

[33] = system: RPMI-8226; experiment: Upregulation of FZD1 gene in human RPMI-8226 cells at 1 uM for 6 days by; assay type: functional, cell-based; conditions: time 6.0 day; in short: as §1
[34] = system: RPMI-8226; experiment: Downregulation of H3K79me2 level in human RPMI-8226 cells at 1 uM for 3 days by ChIP-qPCR analysis; assay type: functional, cell-based; conditions: time 3.0 day; in short: as §2
[35] = system: MM1.S; experiment: Upregulation of FBXO2 gene in human MM1.S cells at 1 uM for 6 days by; assay type: functional, cell-based; conditions: time 6.0 day; in short: as §1
[36] = system: MM1.S; experiment: Upregulation of ZSCAN31 gene in human MM1.S cells at 1 uM for 6 days by; assay type: functional, cell-based; conditions: time 6.0 day
[37] = system: MM1.S; experiment: Upregulation of SLC9A9 gene in human MM1.S cells at 1 uM for 6 days by; assay type: functional, cell-based; conditions: time 6.0 day
[38] = system: RPMI-8226; experiment: Upregulation of TP53I3 gene in human RPMI-8226 cells at 1 uM for 6 days by; assay type: functional, cell-based; conditions: time 6.0 day
[39] = system: MM1.S; experiment: Upregulation of CXCL9 gene in human MM1.S cells at 1 uM for 6 days by; assay type: functional, cell-based; conditions: time 6.0 day; in short: as §1
[40] = system: MM1.S; experiment: Induction of apoptosis in human MM1.S cells assessed as necrotic cells at 1 uM for 3 days by annexin-V based propidium iodide staining based flow cytometric analysis (reference value: 0.064%); assay type: functional; conditions: time 3 day
[41] = system: MM1.S; experiment: Upregulation of IFN in human MM1.S cells assessed as increase in ISG15 gene at 1 uM for 6 days by qRT-PCR analysis; assay type: functional, cell-based; conditions: time 6.0 day
[42] = system: RPMI-8226; experiment: Induction of cell cycle arrest in human RPMI-8226 cells assessed as decrease in accumulation of cells at S phase at 1 uM for 6 days; assay type: functional, cell-based; conditions: time 6.0 day
In short: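 Flow cytometric cell cycle analysis of RPMI-8226 and MM.1S cells treated with 1 μM DOT1L inhibitor or DMSO for 6 days. Sub-G1, G0-G1 and S phase populations scored. Summary is from 3 replications, mean ± SEM.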

[43] = system: RPMI-8226; experiment: Induction of apoptosis in human RPMI-8226 cells assessed as early apoptotic cells at 1 uM for 3 days by annexin-V based propidium iodide staining based flow cytometric analysis (reference value: 3.02%); assay type: functional; conditions: time 3 day

Measured: Activity

CC(C)N(CCCNC(=O)Nc1ccc(C(C)(C)C)cc1)C[C@H]1O[C@@H](n2cc(Br)c3c(N)ncnc32)[C@H](O)[C@@H]1O
active: [1] | [2] | [3] | [4] | [5] | [6] | [7] | [8] | [9] | [10] | [11] | [12] | [13] | [14] | [15] | [16] | [17] | [18] | [19] | [20] | [21] | [22] | [23] | [24] | [25] | [26] | [27] | [28] | [29] | [30] | [31] | [32] | [33] | [34] | [35] | [36] | [37] | [38] | [39]

CC(C)N(C[C@H]1O[C@@H](n2cnc3c(N)ncnc32)[C@H](O)[C@@H]1O)[C@H]1C[C@@H](CCc2nc3cc(C(C)(C)C)ccc3[nH]2)C1 [PINOMETOSTAT]
7.39%: [43]
0.06%: [40]
active: [41] | [42]
